Test results taken from ChEMBL document CHEMBL4706562, “Design, synthesis and evaluation of covalent inhibitors of DprE1 as antitubercular agents” (Eur J Med Chem, 2020).
Values after ≈ are worked out from the molar mass of the structure shown. Active and inactive are the calls of the source. The rule behind the calls is not given here.

Assays:
[1] = biological target: T1, Decaprenylphosphoryl-beta-D-ribose oxidase (Mycobacterium tuberculosis (strain ATCC 25618 / H37Rv), UniProt P9WJF1); experiment: Inhibition of Mycobacterium tuberculosis DprE1 expressed in Escherichia coli BL21 (DE3) cells assessed as formation of resorufin using FPR as substrate by Amplex Red hydrogen/peroxidase coupled assay
T1 sequence (P9WJF1 whole entry): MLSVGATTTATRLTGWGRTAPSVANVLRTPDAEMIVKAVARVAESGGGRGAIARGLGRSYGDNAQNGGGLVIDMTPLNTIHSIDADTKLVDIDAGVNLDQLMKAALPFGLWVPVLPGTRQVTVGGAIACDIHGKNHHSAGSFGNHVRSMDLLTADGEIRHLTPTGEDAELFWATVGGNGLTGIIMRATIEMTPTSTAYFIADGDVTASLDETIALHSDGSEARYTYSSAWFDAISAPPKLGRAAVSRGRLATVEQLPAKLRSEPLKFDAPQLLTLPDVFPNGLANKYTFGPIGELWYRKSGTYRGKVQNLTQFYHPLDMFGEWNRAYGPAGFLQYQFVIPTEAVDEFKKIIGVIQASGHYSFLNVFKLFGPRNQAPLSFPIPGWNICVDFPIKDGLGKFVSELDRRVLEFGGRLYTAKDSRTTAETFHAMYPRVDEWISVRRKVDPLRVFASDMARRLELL

[2] = test system: Mycobacterium tuberculosis; experiment: Antimycobacterial activity against Mycobacterium tuberculosis H37Rv ATCC 25618 assessed as inhibition of visible bacterial growth by MABA assay; assay type: functional
Summary of the method: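 Inoculum adjusted to 1.0 McFarland, diluted 1:20 in Middlebrook 7H9 with 10% OADC and 0.2% glycerol. Compounds taken from 1.0 mg/mL DMSO stocks and serially diluted two-fold. Microplate alamar blue read-out: blue to pink marks growth, colours recorded after 24 h. MIC taken as the lowest concentration giving no colour change. PBTZ169 served as positive control.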

[3] = biological target: T2, Decaprenylphosphoryl-beta-D-ribose oxidase (Mycobacterium tuberculosis (strain ATCC 25618 / H37Rv)) (UniProt P9WJF1); experiment: Inhibition of Mycobacterium tuberculosis DprE1 expressed in Escherichia coli BL21 (DE3) cells assessed as formation of resorufin using FPR as substrate at 20 uM by Amplex Red hydrogen/peroxidase coupled assay; parameters: scale not given: the % may be the effect or the level left
T2 sequence (whole entry): T1 sequence (P9WJF1 whole entry)

[4] = Half life of the compound in PBS assessed as parent compound remaining by HPLC analysis; assay type: physicochemical
[5] = Reactivity of compound towards methyl thioglycolate in PBS measured after 48 hrs by LC/MS/MS; assay type: physicochemical; settings: buffer
Summary of the method: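 Test compound and methyl thioglycolate co-incubated at 37 °C in 50 mM PBS, pH 7.4. The reaction was followed by TLC, and aliquots were injected into LC-MS/MS at set intervals over 48 h. Electrospray positive-ion mass spectra detected MT adducts, and half-life was determined.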

[6] = biological target: T2, Decaprenylphosphoryl-beta-D-ribose oxidase (Mycobacterium tuberculosis (strain ATCC 25618 / H37Rv)); experiment: Binding affinity to trypsin digested Mycobacterium tuberculosis DprE1 protein assessed as Cys387 adduct formation with 387-CVDFP-391 sequence at 300 uM by measuring retention time by LC/MS analysis
[7] = biological target: T2, Decaprenylphosphoryl-beta-D-ribose oxidase (Mycobacterium tuberculosis (strain ATCC 25618 / H37Rv)); experiment: Covalent binding affinity to Mycobacterium tuberculosis DprE1 assessed as adduct formation by measuring 490 Da shift increase in molecular weight at 100 uM by Mass spectrometry analysis
[8] = biological target: T2, Decaprenylphosphoryl-beta-D-ribose oxidase (Mycobacterium tuberculosis (strain ATCC 25618 / H37Rv)); experiment: Inhibition of Mycobacterium tuberculosis H37Rv DprE1 assessed as increase in trehalose dimycolates at 100 x MIC incubated for 24 hrs using [14C]acetate by TLC based metabolic labelling assay relative to control
Summary of the method: (§1)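 M. tuberculosis H37Rv cultures labelled with [14C]acetate for 24 h. […] Lipids extracted and resolved by TLC, with TDM/TMM compared to untreated control cells. BTZ043 and PBTZ169 served as control inhibitors.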

[9] = biological target: T2, Decaprenylphosphoryl-beta-D-ribose oxidase (Mycobacterium tuberculosis (strain ATCC 25618 / H37Rv)); experiment: Inhibition of Mycobacterium tuberculosis H37Rv DprE1 assessed as increase in trehalose monomycolates at 100 x MIC incubated for 24 hrs using [14C]acetate by TLC based metabolic labelling assay relative to control; summary of the method: as §1
[10] = biological target: T2, Decaprenylphosphoryl-beta-D-ribose oxidase (Mycobacterium tuberculosis (strain ATCC 25618 / H37Rv)); experiment: Inhibition of Mycobacterium tuberculosis H37Rv DprE1 assessed as increase in trehalose dimycolates at 10 x MIC preincubated for 24 hrs using [14C]acetate by TLC based metabolic labelling assay relative to control; summary of the method: as §1
[11] = biological target: T2, Decaprenylphosphoryl-beta-D-ribose oxidase (Mycobacterium tuberculosis (strain ATCC 25618 / H37Rv)); experiment: Inhibition of Mycobacterium tuberculosis H37Rv DprE1 assessed as increase in trehalose monomycolates at 10 x MIC preincubated for 24 hrs using [14C]acetate by TLC based metabolic labelling assay relative to control; summary of the method: as §1
[12] = biological target: T2, Decaprenylphosphoryl-beta-D-ribose oxidase (Mycobacterium tuberculosis (strain ATCC 25618 / H37Rv)); experiment: Covalent binding affinity to Mycobacterium tuberculosis DprE1 assessed as adduct formation by measuring 460 Da shift increase in molecular weight at 100 uM by Mass spectrometry analysis
[13] = biological target: T2, Decaprenylphosphoryl-beta-D-ribose oxidase (Mycobacterium tuberculosis (strain ATCC 25618 / H37Rv)); experiment: Binding affinity to trypsin digested Mycobacterium tuberculosis DprE1 protein assessed as Cys387 adduct formation with 385-NICVDFPIL-393 sequence at 300 uM by measuring retention time by LC/MS analysis

Row | Structure (SMILES) | IC50 [1] | MIC [2] | half-life [4] | Activity [5] | Activity [8] | Activity [9] | other results
1 | N#CCCc1cc(C(F)(F)F)cc2c(=O)nc(N3CCN(CC4CCCCC4)CC3)sc12 | 13200 nM | > 9 µM | – | – | – | – | –
2 | O=c1nc(N2CCN(CC3CCCCC3)CC2)sc2c(/C=C/c3ccccn3)cc(C(F)(F)F)cc12 | – | > 20 µM | – | – | – | – | Activity [3]: < 70%
3 | COC(=O)/C=C/c1cc(C(F)(F)F)cc2c(=O)nc(N3CCN(CC4CCCCC4)CC3)sc12 | 1240 nM | > 20 µM | 1 h | Active | inactive | inactive | Retention time [6]: 43.3 min; Activity [7]: Active; Activity [10]: Active; Activity [11]: Active
4 | O=c1nc(N2CCN(CC3CCCCC3)CC2)sc2nc(Cl)ncc12 | > 20000 nM | > 20 µM | 4 h | Active | – | – | –
5 | COC(=O)CCc1cc(C(F)(F)F)cc2c(=O)nc(N3CCN(CC4CCCCC4)CC3)sc12 | 5400 nM | > 9 µM | – | – | – | – | –
6 | COC(=O)C#Cc1cc(C(F)(F)F)cc2c(=O)nc(N3CCN(CC4CCCCC4)CC3)sc12 | 140 nM | 10 µM (≈ 4.94 µg/mL) | 1.2 h | Active | inactive | inactive | Activity [10]: Active; Activity [11]: Active
7 | O=c1nc(N2CCN(CC3CCCCC3)CC2)sc2c(Br)cc(C(F)(F)F)cc12 | 1840 nM | 0.16 µM (≈ 0.0785 µg/mL) | – | – | – | – | Activity [10]: Active; Activity [11]: Active
8 | N#Cc1ncc2c(=O)nc(N3CCN(CC4CCCCC4)CC3)sc2n1 | > 20000 nM | 6.73 µM (≈ 2.49 µg/mL) | – | – | – | – | –
9 | N#Cc1cc(C(F)(F)F)cc2c(=O)nc(N3CCN(CC4CCCCC4)CC3)sc12 | 1700 nM | 0.16 µM (≈ 0.0698 µg/mL) | 12 h | Active | – | – | –
10 | O=c1nc(N2CCN(CC3CCCCC3)CC2)sc2c(I)cc(C(F)(F)F)cc12 | 2350 nM | 0.63 µM (≈ 0.339 µg/mL) | – | – | – | – | –
11 | NC(=O)/C=C/c1cc(C(F)(F)F)cc2c(=O)nc(N3CCN(CC4CCCCC4)CC3)sc12 | 200 nM | 20 µM (≈ 9.61 µg/mL) | 10 h | Active | inactive | inactive | Activity [12]: Active; Retention time [13]: 29.3 min; Activity [10]: Active; Activity [11]: Active
12 | N#Cc1ccc2c(=O)nc(N3CCN(CC4CCCCC4)CC3)sc2n1 | 7720 nM | > 12 µM | – | – | – | – | –
13 | NC(=O)CCc1cc(C(F)(F)F)cc2c(=O)nc(N3CCN(CC4CCCCC4)CC3)sc12 | 16700 nM | > 9 µM | – | – | – | – | –
14 | CNC(=O)/C=C/c1cc(C(F)(F)F)cc2c(=O)nc(N3CCN(CC4CCCCC4)CC3)sc12 | 390 nM | 20 µM (≈ 9.89 µg/mL) | – | – | inactive | inactive | –
15 | CN(C)C(=O)/C=C/c1cc(C(F)(F)F)cc2c(=O)nc(N3CCN(CC4CCCCC4)CC3)sc12 | 1250 nM | > 20 µM | > 48 h | Active | – | – | –
16 | N#C/C=C/c1cc(C(F)(F)F)cc2c(=O)nc(N3CCN(CC4CCCCC4)CC3)sc12 | – | > 20 µM | 0.2 h | Active | – | – | Activity [3]: < 70%
17 | C[C@H]1COC2(CCN(c3nc(=O)c4cc(C(F)(F)F)cc([N+](=O)[O-])c4s3)CC2)O1 | – | – | – | – | Active | Active | –
18 | O=c1nc(N2CCN(CC3CCCCC3)CC2)sc2c([N+](=O)[O-])cc(C(F)(F)F)cc12 [MACOZINONE] | – | – | – | – | Active | Active | –
19 | O=c1nc(N2CCN(CC3CCCCC3)CC2)sc2c(Cl)cc(C(F)(F)F)cc12 | 920 nM | 0.03 µM (≈ 0.0134 µg/mL) | – | – | – | – | Activity [10]: Active; Activity [11]: Active
